Measured values from ChEMBL document CHEMBL4007433, “Design, synthesis, biological evaluation and molecular modeling study of novel macrocyclic bisbibenzyl analogues as antitubulin agents” (Eur J Med Chem, 2017).
Counter-ions that a name gives are not always drawn. Calls of active or inactive are those of the source. The calls are words filed in the database; no cut-off is given here.

Columns and labels:
HT-29 = assay: Antiproliferative activity against human HT-29 cells after 48 hrs by MTT assay; format: functional, cell-based; conditions: HT-29, 48 h
K562 = assay: Antiproliferative activity against human K562 cells after 48 hrs by MTT assay; format: functional, cell-based; conditions: K562, 48 h
HeLa = assay: Antiproliferative activity against human HeLa cells after 48 hrs by MTT assay; format: functional, cell-based
[1] = Antiproliferative activity against human HCC1428 cells after 48 hrs by MTT assay; format: functional, cell-based; conditions: HCC1428, 48 h
PC-3 = assay: Antiproliferative activity against paclitaxel-resistant human PC3 cells after 48 hrs by MTT assay; format: functional, cell-based; conditions: PC-3, 48 h
Homo sapiens [2] = species: Homo sapiens; assay: Inhibition of alpha-tubulin polymerization in human HCC1428 cells at 6 to 10 uM after 24 hrs by confocal microscopic method; format: cell-based
Outline: (§1)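 HCC1428 cells grown on glass coverslips and treated 24 h; 1 µM vincristine and DMSO as controls. Fixed in cold methanol/acetone (1:1) 5 min, then blocked 20 min in 3% goat serum with 0.1% Triton X-100. Stained with mouse anti-α-tubulin and a FITC secondary, DAPI 4 µg/mL 15 min. Imaged by confocal microscopy; three independent experiments.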

Homo sapiens [3] = species: Homo sapiens; assay: Inhibition of alpha-tubulin polymerization in human HCC1428 cells at 3 uM after 24 hrs by confocal microscopic method; format: cell-based; outline: as §1
Bos taurus [4] = species: Bos taurus; assay: Inhibition of bovine brain tubulin polymerization at 5 uM measured every 1 min for 1 hr by spectrophotometric method
Outline: (§2)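 Bovine brain tubulin (>97% pure) in G-PEM buffer (80 mM PIPES, 0.5 mM EGTA, 1.0 mM GTP, pH 6.9) with 0.1% DMSO, set up at 4 °C with or without compound, using a commercial HTS kit. Vincristine and taxol at 5 µM as controls. Polymerization followed by A340 every 1 min for 1 h at 37 °C.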

Homo sapiens [5] = species: Homo sapiens; assay: Inhibition of alpha-tubulin polymerization in human HCC1428 cells at 1 uM after 24 hrs by confocal microscopic method; format: cell-based; outline: as §1
HCC1428 [6] = assay: Antiproliferative activity against human HCC1428 cells at 1 uM […] by RTCA; format: functional, cell-based
Outline: (§3)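 Real-time impedance (xCELLigence RTCA DP) monitoring of HCC1428 cells plated at 2000 cells/well in E-plate 16. Cells kept in RPMI-1640 with 2% FBS at 37 °C, 5% CO2 throughout. Growth curves recorded over 84 h of compound exposure. Representative of three independent experiments.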

[7] = Cell cycle arrest in human HCC1428 cells assessed as accumulation at G1 phase at 1 uM after 24 hrs by propidium iodide staining based flow cytometry (reference value: 62.61%); format: functional
[8] = Cell cycle arrest in human HCC1428 cells assessed as accumulation at G2/M phase at 1 uM after 24 hrs by propidium iodide staining based flow cytometry (reference value: […]%); format: functional
[9] = Cell cycle arrest in human HCC1428 cells assessed as accumulation at S phase at 1 uM after 24 hrs by propidium iodide staining based flow cytometry (reference value: 24.46%); format: functional
Bos taurus [10] = species: Bos taurus; assay: Inhibition of bovine brain tubulin polymerization at 5 to 10 uM measured every 1 min for 1 hr by spectrophotometric method; outline: as §2
HCC1428 [11] = assay: Antiproliferative activity against human HCC1428 cells at 2 to 4 uM […] by RTCA; format: functional, cell-based; outline: as §3
[12] = Cell cycle arrest in human HCC1428 cells assessed as accumulation at S phase at 6 uM after 24 hrs by propidium iodide staining based flow cytometry (reference value: 24.46%); format: functional
[13] = Cell cycle arrest in human HCC1428 cells assessed as accumulation at G2/M phase at 6 uM after 24 hrs by propidium iodide staining based flow cytometry (reference value: […]%); format: functional
[14] = Cell cycle arrest in human HCC1428 cells assessed as accumulation at G1 phase at 3 uM after 24 hrs by propidium iodide staining based flow cytometry (reference value: 62.61%); format: functional
[15] = Cell cycle arrest in human HCC1428 cells assessed as accumulation at S phase at 3 uM after 24 hrs by propidium iodide staining based flow cytometry (reference value: 24.46%); format: functional
Homo sapiens [16] = species: Homo sapiens; assay: Inhibition of alpha-tubulin polymerization in human HCC1428 cells at 3 to 6 uM after 24 hrs by confocal microscopic method; format: cell-based; outline: as §1
HCC1428 [17] = assay: Cell cycle arrest in human HCC1428 cells assessed as accumulation at G2/M phase after 24 hrs by propidium iodide staining based flow cytometry; format: functional
[18] = Cell cycle arrest in human HCC1428 cells assessed as accumulation at G2/M phase at 3 uM after 24 hrs by propidium iodide staining based flow cytometry (reference value: […]%); format: functional
[19] = Cell cycle arrest in human HCC1428 cells assessed as accumulation at G1 phase at 6 uM after 24 hrs by propidium iodide staining based flow cytometry (reference value: 62.61%); format: functional

IC50 (HT-29) [µM] | IC50 (K562) [µM] | IC50 (HeLa) [µM] | SMILES | IC50 [1] [µM] | further results
20.1 | 29.9 | 28.3 | Oc1ccc2cc1Oc1ccc(cc1)CCc1cc(O)c(c(O)c1)Oc1cccc(c1)CC2 | 25.2 | –
7.98 | 14.1 | 15.9 | Oc1ccc2c(c1)CCc1ccc(O)c(c1)Oc1ccc(cc1)CCc1cccc(O)c1O2 | 10.8 | –
15.9 | 25.3 | 26.8 | Oc1ccc2c(c1)CCc1ccc(O)c(c1)Oc1ccc(cc1O)CCc1cccc(O)c1O2 | 22 | –
12.7 | 15.7 | 18.9 | Oc1cc2ccc1Oc1cccc(c1)CCc1ccc(O)c(c1)Oc1ccc(cc1)CC2 | 22.4 | –
12.4 | 10.9 | 19.5 | Oc1ccc2cc1Oc1cccc(c1)CCc1ccc(O)c(c1)Oc1ccc(cc1O)CC2 | 19.5 | –
11.6 | 6.06 | 15.8 | Oc1cc2ccc1Oc1ccc(cc1)CCc1cccc(O)c1Oc1cccc(c1)CC2 | 7.69 | –
1.76 | 0.57 | 1.23 | COc1cccc2c1C(=O)c1c(O)c3c(c(O)c1C2=O)C[C@@](O)(C(=O)CO)C[C@@H]3O[C@H]1C[C@H](N)[C@H](O)[C@H](C)O1 [DOXORUBICIN HYDROCHLORIDE] | 1.77 | IC50 (PC-3): 16.9 µM
7.57 | 8.52 | 10.5 | Oc1ccc2cc1Oc1ccc(cc1)CCc1cccc(O)c1Oc1ccc(cc1)CC2 | 9.25 | IC50 (PC-3): 10.9 µM
7.98 | 7.02 | 11.7 | Oc1ccc2cc1Oc1ccc(cc1)CCc1ccc(O)c(c1)Oc1cccc(c1)CC2 | 10.7 | inhibition (Homo sapiens [2]): Active; IC50 (PC-3): 13.4 µM; inhibition (Homo sapiens [3]): inactive
– | – | – | CC(=O)O[C@H]1C(=O)[C@@]2(C)[C@H]([C@H](OC(=O)c3ccccc3)[C@]3(O)C[C@H](OC(=O)[C@H](O)[C@@H](NC(=O)c4ccccc4)c4ccccc4)C(C)=C1C3(C)C)[C@]1(OC(C)=O)CO[C@@H]1C[C@@H]2O | – | inhibition (Bos taurus [4]): inactive
17 | 24.9 | 27.4 | Oc1ccc2cc1Oc1ccc(cc1)CCc1cccc(O)c1Oc1ccc(cc1O)CC2 | 19.5 | –
14.8 | 15.6 | 29.4 | Oc1ccc2cc1Oc1ccc(cc1)CCc1ccc(O)c(c1)Oc1ccc(cc1O)CC2 | 20.1 | –
7.51 | 6.16 | 10.4 | Oc1cc2c(cc1O)Oc1c(O)cccc1CCc1ccc(cc1)Oc1cc(ccc1O)CC2 | 8.46 | IC50 (PC-3): 7.7 µM
11.5 | 10.2 | 22.7 | Oc1ccc2cc1Oc1ccc(cc1)CCc1ccc(O)c(c1)Oc1ccc(cc1)CC2 | 15.3 | –
– | – | – | CC[C@]1(O)C[C@H]2CN(CCc3c([nH]c4ccccc34)[C@@](C(=O)OC)(c3cc4c(cc3OC)N(C=O)[C@H]3[C@@](O)(C(=O)OC)[C@H](OC(C)=O)[C@]5(CC)C=CCN6CC[C@]43[C@@H]65)C2)C1 [VINCRISTINE] | – | inhibition (Bos taurus [4]): Active; inhibition (Homo sapiens [5]): Active; Activity (HCC1428 [6]): Active; Activity [7]: 4.15%; Activity [8]: 88.89%; Activity [9]: 6.96%
12.4 | 21.6 | 21.5 | Oc1ccc2cc1Oc1ccc(cc1)CCc1cccc(O)c1Oc1ccccc1CC2 | 19 | –
1.98 | 1.74 | 2.61 | COc1cccc2c1Oc1cc(O)c(O)cc1CCc1ccc(O)c(c1)Oc1ccc(cc1)CC2 | 1.51 | inhibition (Bos taurus [10]): Active; Activity (HCC1428 [11]): Active; Activity [12]: 11.12%; Activity [13]: 85.34%; Activity [14]: 38.6%; IC50 (PC-3): 5.51 µM; Activity [15]: 23.66%; inhibition (Homo sapiens [16]): Active; Activity (HCC1428 [17]): Dose-dependent effect; Activity [18]: 37.7%; Activity [19]: 3.54%
9.6 | 19.2 | 21.9 | Oc1ccc2cc1Oc1ccc(cc1)/C=C\c1cccc(O)c1Oc1ccccc1CC2 | 17.1 | –
